From PubChem
In the library only some 3.9% were active in any assay of this set; here they are far more common.
tim23-1 inh – tim23-1 yeast growth inhibition. S. cerevisiae tim23-1 growth, BacTiter-Glo luminescence, 24 h. inhibition, % at 20 µM. actives 1.3% (n = 330,000). AID 463212;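 active means growth inhibition of the mutant yeast at or above 50%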;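 further: temperature-sensitive mutant grown at 25 °C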
UPR CHOP act – activators of apoptotic arm of unfolded protein response (CHOP). CHO-CHOP luciferase reporter, UPR activation, luminescence; percent of tunicamycin response over DMSO baseline. activation, % at 10 µM. actives 0.34% (n = 330,000). AID 449763;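 active means at 10 µM dose, activation of 40% or more, normalized to positive control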
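Dosing – one dose, 10 µM in 0.5% DMSO · System – CHO-CHOP cells, stable luciferase reporter of PERK-eIF2a-CHOP signalling · Input – 500 cells/well · Control set – tunicamycin 10 µg/mL final as positive, DMSO-only wells as negative · Timing – 6 h compound treatment, 37 °C · Measure – % activation vs tunicamycin · Technique – luminescence read with Steady-Glo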
UPR XBP1 act – activators of adaptive arm of unfolded protein response (XBP1); activation, % at 20 µM; CHO-XBP1 luciferase reporter, IRE1-XBP1 UPR activation, luminescence; percent of tunicamycin response, DMSO as zero; actives 0.33% (n = 330,000);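 active means versus positive control, 20 µM dose yields 30% or more activation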
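incubation = overnight seeding at 37 °C, 6 h compound treatment at 37 °C | assay system = CHO-XBP1 cells stably carrying IRE1-XBP1-driven luciferase reporter | input = 1000 cells per well | detection = luciferase luminescence | dosing = single point, 20 µM final compound, 1% DMSO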
TIM10 inh – inhibits growth of TIM10 yeast strain. S. cerevisiae TIM10 strain growth, BacTiter-Glo luminescence, 24 h. inhibition, % at 10 µM. actives 1.4% (n = 330,000);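 active means inhibition of 40% or more at the single tested concentration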;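 further: wild-type TIM10 isogenic control strain grown at permissive 25 °C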
tim10-1 inh – tim10-1 yeast growth inhibition. S. cerevisiae tim10-1 ts strain growth, BacTiter-Glo, 24 h. inhibition, % at 20 µM. actives 2.2% (n = 330,000). AID 463190;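 active means inhibition of at least 40%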;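 further: mutant grown at 25 °C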
tim10-1 conf – tim10-1 yeast growth inhibition, confirmed; actives 56% (n = 7,400); shares compounds with tim10-1 inh; S. cerevisiae tim10-1 ts strain growth, BacTiter-Glo, 24 h; inhibition, % at 20 µM;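 active means inhibition of yeast growth at or above a set limit in either of two repeat tests at 20 µM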;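 further: tim10-1 mutant grown at permissive 25 °C to find synthetic lethal compounds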
Hits are given with their value.

Results for CC(=O)Nc1cccc(Oc2ncnc3scc(-c4ccc(C)cc4)c23)c1 ?
tim23-1 inh: inactive; UPR CHOP act: inactive; UPR XBP1 act: inactive; TIM10 inh: inactive; tim10-1 inh: 41.7; tim10-1 conf: 28.9

Results for Cc1oc(S(=O)(=O)N2CCOCC2)cc1C(=O)Nc1ccc(Cl)cc1 ?
tim23-1 inh: inactive; UPR CHOP act: inactive; UPR XBP1 act: inactive; TIM10 inh: inactive; tim10-1 inh: inactive

Results for c1ccc(Cn2c(SCc3nc4ccccc4s3)nnc2-c2ccco2)cc1 ?
tim23-1 inh: inactive; UPR CHOP act: inactive; UPR XBP1 act: inactive; TIM10 inh: inactive; tim10-1 inh: inactive

Results for CC(=O)Nc1nc2c(F)cccc2s1 ?
tim23-1 inh: inactive; UPR CHOP act: inactive; UPR XBP1 act: inactive; TIM10 inh: inactive; tim10-1 inh: inactive

How did CN(CC(=O)Nc1ccc(Cl)cc1)C(=O)Cn1[nH]c(=O)c2ccccc2c1=O do in these assays?
tim23-1 inh: inactive; UPR CHOP act: inactive; UPR XBP1 act: inactive; TIM10 inh: inactive; tim10-1 inh: inactive

What do the screens show for `Cc1[nH]n(-c2ncc(-c3ccc(Cl)cc3)s2)c(=O)c1C(c1ccc(Cl)cc1)C(C#N)C#N` (configuration not stated)?
tim23-1 inh: inactive; UPR CHOP act: inactive; UPR XBP1 act: inactive; TIM10 inh: inactive; tim10-1 inh: inactive

How did COc1ccc(-c2cc(=O)oc3c(C)c(OC(C)C(=O)Nc4ccc(CN5CCOCC5)cc4)ccc23)cc1 (configuration not stated) do in these assays?
tim23-1 inh: inactive; UPR CHOP act: inactive; UPR XBP1 act: inactive; TIM10 inh: inactive; tim10-1 inh: 43; tim10-1 conf: inactive

Results for CC(=O)c1sc(NC(=O)c2ccco2)nc1-c1ccccc1 ?
tim23-1 inh: inactive; UPR CHOP act: inactive; UPR XBP1 act: inactive; TIM10 inh: inactive; tim10-1 inh: inactive

What do the screens show for `CCOC(=O)C1CCCN(CCC(=O)Nc2cc(OC)ccc2OC)C1` (configuration not stated)?
tim23-1 inh: inactive; UPR CHOP act: inactive; UPR XBP1 act: inactive; TIM10 inh: inactive; tim10-1 inh: inactive

How did Cc1nc2sccn2c(=O)c1S(=O)(=O)N1CCN(c2cccc(C(F)(F)F)c2)CC1 do in these assays?
tim23-1 inh: inactive; UPR CHOP act: inactive; UPR XBP1 act: inactive; TIM10 inh: inactive; tim10-1 inh: 41.8; tim10-1 conf: inactive

Results for NC(=S)NNC(=O)Nc1cccc(Cl)c1 ?
tim23-1 inh: inactive; UPR CHOP act: inactive; UPR XBP1 act: inactive; TIM10 inh: inactive; tim10-1 inh: inactive

How did CC(C)C(=O)NC(=S)N(Cc1ccccc1)Cc1ccccc1 do in these assays?
tim23-1 inh: inactive; UPR CHOP act: inactive; UPR XBP1 act: inactive; TIM10 inh: inactive; tim10-1 inh: 41; tim10-1 conf: inactive

How did CC1CCCN(S(=O)(=O)c2ccc(NC(=O)CNC3CCCC3)cc2)C1 (configuration not stated) do in these assays?
tim23-1 inh: inactive; UPR CHOP act: inactive; UPR XBP1 act: inactive; TIM10 inh: inactive; tim10-1 inh: inactive

What do the screens show for `O=C(COC(=O)C12CC3CC(CC(C3)C1)C2)NC12CC3CC(CC(C3)C1)C2`?
tim23-1 inh: inactive; UPR CHOP act: inactive; UPR XBP1 act: inactive; TIM10 inh: inactive; tim10-1 inh: 41; tim10-1 conf: 39

How did O=C(CC(O)(c1ccccc1)C(F)(F)C(F)F)c1cccs1 (configuration not stated) do in these assays?
tim23-1 inh: inactive; UPR CHOP act: inactive; UPR XBP1 act: inactive; TIM10 inh: inactive; tim10-1 inh: inactive

How did COc1ccc(C(=O)CSc2ccc(-c3ccccc3)nn2)cc1 do in these assays?
tim23-1 inh: inactive; UPR CHOP act: inactive; UPR XBP1 act: inactive; TIM10 inh: inactive; tim10-1 inh: inactive

Results for O=C(NCC(O)c1ccccc1)c1ccc(Cl)c(S(=O)(=O)N2CCCCC2)c1 (configuration not stated) ?
tim23-1 inh: inactive; UPR CHOP act: inactive; UPR XBP1 act: inactive; TIM10 inh: inactive; tim10-1 inh: inactive

How did CN(C)c1nc(OCCNC(=O)Nc2ccccc2)nc(N2CCCCC2)n1 do in these assays?
tim23-1 inh: inactive; UPR CHOP act: inactive; UPR XBP1 act: inactive; TIM10 inh: inactive; tim10-1 inh: 40; tim10-1 conf: inactive

What do the screens show for `Cc1ccc(NC(=S)NNC(=O)CSc2nc3ccccc3c(=O)n2-c2ccc(C)cc2)cc1`?
tim23-1 inh: inactive; UPR CHOP act: inactive; UPR XBP1 act: inactive; TIM10 inh: inactive; tim10-1 inh: 57; tim10-1 conf: 34

What do the screens show for `O=C1CCSc2ccc(Cl)cc2N1Cc1ccc(Cl)cc1`?
tim23-1 inh: inactive; UPR CHOP act: inactive; UPR XBP1 act: inactive; TIM10 inh: inactive; tim10-1 inh: 45; tim10-1 conf: inactive

How did O=C(c1cc(-c2ccco2)nn1-c1cccc(Cl)c1)N1CCCCC1 do in these assays?
tim23-1 inh: inactive; UPR CHOP act: inactive; UPR XBP1 act: inactive; TIM10 inh: inactive; tim10-1 inh: 46; tim10-1 conf: inactive

What do the screens show for `Clc1cccc(CN2CCc3c([nH]c4ccccc34)C2)c1`?
tim23-1 inh: inactive; UPR CHOP act: inactive; UPR XBP1 act: inactive; TIM10 inh: inactive; tim10-1 inh: 45.2; tim10-1 conf: 43.8

Results for COc1ccc(S(=O)(=O)N2CCN(C(=O)c3cccc(Cl)c3)CC2)cc1 ?
tim23-1 inh: inactive; UPR CHOP act: inactive; UPR XBP1 act: inactive; TIM10 inh: inactive; tim10-1 inh: 56; tim10-1 conf: inactive

What do the screens show for `COc1ccc(S(=O)(=O)Cc2ccc(C(=O)NC3CCC(C)CC3)o2)cc1` (configuration not stated)?
tim23-1 inh: inactive; UPR CHOP act: inactive; UPR XBP1 act: inactive; TIM10 inh: inactive; tim10-1 inh: 40; tim10-1 conf: inactive

Results for Cc1nc(N2CCCCC2)c2c(C)c(C(=O)Nc3ccc4c(c3)OCCO4)sc2n1 ?
tim23-1 inh: inactive; UPR CHOP act: inactive; UPR XBP1 act: inactive; TIM10 inh: inactive; tim10-1 inh: 46; tim10-1 conf: 31

Results for CCCc1cc(-c2nc(N)ncc2-c2csc(C)n2)c(O)cc1OC ?
tim23-1 inh: inactive; UPR CHOP act: inactive; UPR XBP1 act: inactive; TIM10 inh: inactive; tim10-1 inh: 43; tim10-1 conf: inactive

How did CC(C)[C@H](NC(=O)c1ccc(Br)cc1)C(=O)NC1CCCCC1 do in these assays?
tim23-1 inh: inactive; UPR CHOP act: inactive; UPR XBP1 act: inactive; TIM10 inh: inactive; tim10-1 inh: inactive

What do the screens show for `CC1CC(C)CN(S(=O)(=O)c2ccc(C(=O)Nc3nnc(C4CC4)o3)cc2)C1` (configuration not stated)?
tim23-1 inh: inactive; UPR CHOP act: inactive; UPR XBP1 act: inactive; TIM10 inh: inactive; tim10-1 inh: 47; tim10-1 conf: inactive

How did COc1ccc(C)cc1NC(=O)c1ccc(CN2CCN(c3ccccc3)CC2)cc1 do in these assays?
tim23-1 inh: inactive; UPR CHOP act: inactive; UPR XBP1 act: inactive; TIM10 inh: inactive; tim10-1 inh: 46; tim10-1 conf: inactive

How did Cc1ccc(-c2nc3c(c(=O)c4ccccc4n3C)c(=O)n2-c2ccc(F)cc2)cc1 do in these assays?
tim23-1 inh: inactive; UPR CHOP act: inactive; UPR XBP1 act: inactive; TIM10 inh: inactive; tim10-1 inh: inactive
